Experimental data published in article PMC2118398 (The Journal of Experimental Medicine, 2006).
Each block holds one compound with its values, some of them ahead of it.

Experiments:
[1] = biological target: CXCR7 (SDF-1 binding site on MCF-7 cells) (Homo sapiens, UniProt P25106); assay: Radioligand
[2] = test system: human lung carcinoma A549; assay: A549 human lung carcinoma xenograft model; type: in vivo, mouse; conditions: 2 mg/kg intraperitoneally every 2 d; vs vehicle control, P < 0.005
[3] = biological target: CXCR7 (SDF-1 binding site on fetal liver cells) (Mus musculus, UniProt P56485); conditions: 125I SDF-1
MCF-7 cells [4] = assay: Cell migration of MCF-7 cells; type: cell-based, human; conditions: agonist response
How it was run: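 Cells in HBSS with Ca2+, Mg2+ and 0.1% BSA were placed above a filter (3 or 5 μm pores, chosen by cell size) in a 96-well microchamber, with chemokine below. After 90 min at 37°C in humidified air, the filter was removed. Cells in the lower chamber were quantified with CyQuant fluorescence at 540 nm.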

MCF-7 cells [5] = assay: Calcium mobilization in MCF-7 cells; type: cell-based, human; conditions: agonist response
How it was run: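 Cells were loaded with the ratiometric dye Indo-1 and stimulated with 10 nM SDF-1α. The intracellular calcium trace was recorded around ligand addition. The analysis was reproduced in at least 10 independent studies.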

human CXCR7 (RDC1) = human CXCR7 (RDC1) (Homo sapiens, UniProt P25106); assay: Radioligand; type: binding
[6] = biological target: CXCR7 on mouse B cell lymphoma BCL1 (Mus musculus, UniProt P56485); assay: 125I SDF-1 binding profile on BCL1 cells; conditions: Fig. 3 B; 100 nM chemokine, 10 μM small molecules
How it was run: (§1)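 Intact cells bound 125I SDF-1 with or without 100 nM unlabelled chemokine, 10 μM CXCR7 antagonist or 10 μM CXCR4 antagonist. Cell-bound radioactivity was counted in a γ counter. CXCR7 binding was taken as binding displaced by unlabelled ligand or the CXCR7 antagonist but not by the CXCR4 antagonist.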

[7] = biological target: CXCR7 on human cervical carcinoma HeLa cells (Homo sapiens, UniProt P25106); assay: 125I SDF-1 binding profile on HeLa cells; conditions: Fig. 3 B; 100 nM chemokine, 10 μM small molecules
How it was run: as §1

CXCR4 (CEM-NKr cells) = CXCR4 (CEM-NKr cells) (Homo sapiens, UniProt P61073); assay: 125I SDF-1 competition binding to CEM-NKr cells
How it was run: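 Whole CEM-NKr cells were incubated with 125I SDF-1 in the presence of unlabeled SDF-1α, a CXCR4 antagonist, or a CXCR7 antagonist as competitors. Cell-bound radioactivity was counted in a γ counter.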

CEM-NKr cells [8] = assay: Cell migration of CEM-NKr cells; type: cell-based, human; conditions: unpublished data
How it was run: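 Cells in chemotaxis buffer (HBSS with Ca2+, Mg2+, 0.1% BSA) were placed above a 3 or 5 μm pore filter, sized to the cells, with chemokine in the lower chamber. After 90 min at 37°C, filters were removed, CyQuant was added to the lower chamber, and migrated cells were read at 540 nm.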

CEM-NKr cells [9] = assay: Calcium mobilization in CEM-NKr cells; type: cell-based, human; conditions: unpublished data
How it was run: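 Cells were loaded with the ratiometric intracellular dye Indo-1, and the calcium response was recorded on addition of SDF-1α.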

Sequence of CXCR7 (SDF-1 binding site on MCF-7 cells) (P25106 whole entry): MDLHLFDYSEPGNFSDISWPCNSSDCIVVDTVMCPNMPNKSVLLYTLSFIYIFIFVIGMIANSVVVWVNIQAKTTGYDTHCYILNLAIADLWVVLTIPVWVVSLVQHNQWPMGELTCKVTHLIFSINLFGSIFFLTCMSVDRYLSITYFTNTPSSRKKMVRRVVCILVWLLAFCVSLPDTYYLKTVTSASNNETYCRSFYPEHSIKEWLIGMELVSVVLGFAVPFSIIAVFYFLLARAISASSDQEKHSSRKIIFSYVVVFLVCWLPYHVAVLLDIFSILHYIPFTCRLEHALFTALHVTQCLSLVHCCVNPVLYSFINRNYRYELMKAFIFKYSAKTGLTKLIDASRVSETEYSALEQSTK
Sequence of CXCR7 on human cervical carcinoma HeLa cells (P25106 whole entry): as above
Sequence of human CXCR7 (RDC1) (P25106 whole entry): as above
Sequence of CXCR7 (SDF-1 binding site on fetal liver cells) (P56485 whole entry): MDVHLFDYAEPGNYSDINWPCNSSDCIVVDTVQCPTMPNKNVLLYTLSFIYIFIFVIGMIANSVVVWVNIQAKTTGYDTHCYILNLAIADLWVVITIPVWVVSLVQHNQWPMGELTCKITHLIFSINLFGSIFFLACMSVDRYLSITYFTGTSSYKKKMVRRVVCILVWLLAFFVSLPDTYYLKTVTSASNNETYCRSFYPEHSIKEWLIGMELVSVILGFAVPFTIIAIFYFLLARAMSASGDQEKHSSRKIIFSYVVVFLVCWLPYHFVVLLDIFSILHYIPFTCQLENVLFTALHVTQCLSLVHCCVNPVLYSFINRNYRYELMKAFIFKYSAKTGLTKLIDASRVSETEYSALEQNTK
Sequence of CXCR7 on mouse B cell lymphoma BCL1 (P56485 whole entry): as above
Sequence of CXCR4 (CEM-NKr cells) (P61073 whole entry): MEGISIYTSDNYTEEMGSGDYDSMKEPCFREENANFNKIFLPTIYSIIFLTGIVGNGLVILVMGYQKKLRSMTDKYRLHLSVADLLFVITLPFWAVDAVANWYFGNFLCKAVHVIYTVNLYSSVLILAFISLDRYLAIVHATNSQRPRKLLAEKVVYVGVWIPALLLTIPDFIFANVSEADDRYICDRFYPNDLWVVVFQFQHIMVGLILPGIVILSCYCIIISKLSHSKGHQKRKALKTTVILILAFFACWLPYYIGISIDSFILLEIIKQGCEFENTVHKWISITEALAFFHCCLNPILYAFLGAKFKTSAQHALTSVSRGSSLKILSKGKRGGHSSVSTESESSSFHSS

inhibition of 125I I-TAC binding to MCF-7 cells (in words) [1]: no inhibitory effect | inhibition of 125I SDF-1 binding to MCF-7 cells (in words) [1]: no inhibitory effect
Compound: IP10: chemokine IP10 (CXCL10), thought to bind only CXCR3

inhibition of 125I I-TAC binding to MCF-7 cells (in words) [1]: no inhibitory effect | inhibition of 125I SDF-1 binding to MCF-7 cells (in words) [1]: no inhibitory effect
Compound: Mig: chemokine Mig (CXCL9), thought to bind only CXCR3

Compound: N[C@@H](Cc1ccc(N(CCCl)CCCl)cc1)C(=O)O [Melphalan]
tumor volume at 49 d, A549 model (positive control) [2]: reduced tumor volume

inhibition of the SDF-1 binding site of E13 embryos of CXCR4-/- mice [3]: inhibited | inhibition of 125I SDF-1 binding to RDC1 (CXCR7) transfectants (in words) (human CXCR7 (RDC1)): blocked | inhibition of 125I SDF-1 binding to MCF-7 cells (in words) [1]: strongly displaced | inhibition of 125I SDF-1 binding to BCL1 cells [6]: inhibited | inhibition of 125I SDF-1 binding to HeLa cells [7]: inhibited
Compound: I-TAC: CXC chemokine interferon-inducible T cell α chemoattractant, also known as CXCL11
chemokine-induced migration of MCF-7 cells (MCF-7 cells [4]): failed to induce | chemokine-induced calcium mobilization in MCF-7 cells (MCF-7 cells [5]): failed to induce

inhibition of 125I SDF-1 binding to CEM-NKr cells (in words) (CXCR4 (CEM-NKr cells)): inhibited binding | inhibition of 125I SDF-1 binding to MCF-7 cells (in words) [1]: not to MCF-7 cells
Compound: c1cc(CN2CCCNCCNCCCNCC2)ccc1CN1CCCNCCNCCCNCC1 [AMD3100]
inhibition of SDF-1-induced cell migration of CEM-NKr cells (CEM-NKr cells [8]): inhibited all functions | inhibition of SDF-1-induced calcium mobilization in CEM-NKr cells (CEM-NKr cells [9]): inhibited all functions
